Type in all cases: functional
The test system of assay [1] is DLD-1. The assay is described as follows: Cytotoxicity against human DLD1 cells assessed as cell viability at 10 uM after 3 days by colorimetric MTT assay. To be noted: DLD-1, 72 h, read-out: Activity. A digest of the protocol:
(§1)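 A549 and DLD-1 cells from ATCC, grown as recommended, were seeded at 5000 cells/well the day before dosing. They were exposed for 3 days in medium with 5% FBS to compound diluted from 20 mM DMSO stocks (final up to 20 µM, 0.1% v/v DMSO). Cells then received 0.5 mg/mL MTT for 4 h, formazan was dissolved in 10% SDS/10 mM HCl, and A595 was read. Viability is % of 0.1% DMSO control; two experiments, triplicate points.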
(Formazan colour is commonly taken as a measure of viable cells.)

Assay [2] has as its system A549. The assay is described as follows: Cytotoxicity against human A549 cells assessed as cell viability at 1 uM after 3 days by colorimetric MTT assay. To be noted: A549, 72 h, read-out: Activity. A digest of the protocol:
as §1

Assay [3] has as its system DLD-1. The assay can be described thus: Cytotoxicity against human DLD1 cells assessed as cell viability at 1 uM after 3 days by colorimetric MTT assay. Particulars: DLD-1, 72 h, read-out: Activity. A digest of the protocol: as §1
Assay [4] relates to MV4-11. The assay is described as follows: Cytotoxicity against human MV4-11 cells assessed as cell viability at 10 uM after 3 days by colorimetric MTT assay. To be noted: MV4-11, 72 h, read-out: Activity. The method in brief: (§2)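 MV4-11 leukemia cells from ATCC, grown as recommended, were plated at 40,000 cells/well immediately before treatment. They were cultured 3 days in 5% FBS medium with compound from 20 mM DMSO stocks diluted in RPMI (final ≤20 µM, 0.1% v/v DMSO). MTT (0.5 mg/mL, 4 h) was followed by SDS/HCl solubilization and absorbance at 595 nm. Percent viability is relative to DMSO-treated controls; run twice in triplicate.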

In assay [5] the test system is A549. The assay can be described thus: Cytotoxicity against human A549 cells assessed as cell viability at 10 uM after 3 days by colorimetric MTT assay. Particulars: A549, 72 h, read-out: Activity. A digest of the protocol: as §1
Assay [6] concerns MV4-11. The assay is described as follows: Cytotoxicity against human MV4-11 cells assessed as cell viability at 1 uM after 3 days by colorimetric MTT assay. To be noted: MV4-11, 72 h, read-out: Activity. A digest of the protocol:
as §2

Assay [7] has as its system A549. The assay can be described thus: Cytotoxicity against human A549 cells assessed as cell viability at 20 uM after 3 days by colorimetric MTT assay. Particulars: A549, 72 h, read-out: Activity. A digest of the protocol:
as §1

The subject of assay [8] is DLD-1. The assay is described as follows: Cytotoxicity against human DLD1 cells assessed as cell viability at 20 uM after 3 days by colorimetric MTT assay. Particulars: DLD-1, 72 h, read-out: Activity. The method in brief: as §1
Assay [9] concerns MV4-11. The assay is described as follows: Cytotoxicity against human MV4-11 cells assessed as cell viability at 20 uM after 3 days by colorimetric MTT assay. To be noted: MV4-11, 72 h, read-out: Activity. A digest of the protocol: as §2

In the case of `C#Cc1cccc(Nc2ncnc3cc(OCCOC)c(OCCOC)cc23)c1` [ERLOTINIB], the viability at 10 µM was determined as 55.4% in assay [1], 16.8% in assay [4] and 68.5% in assay [5]. Also, the results for the viability at 1 µM in [2], in assay [3] and in assay [6] were 83%, 85.7% and 98.3%, respectively.

`Cc1ccc(NC(=O)c2ccc(CN3CCN(C)CC3)cc2)cc1Nc1nccc(-c2cccnc2)n1` [IMATINIB]: the viability at 10 µM was 91.5% in assay [1], 82% in assay [4] and 98.6% in assay [5]. For the same compound, the viability at 1 µM in assay [2] was determined as 108%; in assay [3], 89.9%; in [6], 105%.

As to `O=C1COc2ccc(-c3nn(-c4ccc(F)cc4)cc3-c3ccccc3)cc2N1`, the viability at 1 µM stood at 78.2% in [2], 64.4% in assay [3] and 107% in [6]. The viability at 20 µM in assay [7] worked out at 56.4%; in assay [8] it was 45.2%; in assay [9] it was 92.6%.

As for `COc1cc2/c(=N/c3ccc(Br)cc3F)nc[nH]c2cc1OCC1CCN(C)CC1` [VANDETANIB], the viability at 10 µM was 37.9% in assay [1], 1.6% in assay [4] and 41.7% in assay [5]. For the same compound, the viability at 1 µM stood at 88.7% in assay [2], 88.6% in assay [3] and 84.1% in [6].

Take `O=C1COc2ccc(-c3[nH]c(-c4c[nH]c5ncccc45)nc3-c3ccccc3)cc2N1`: the viability at 1 µM in [2] was determined as 100%; in assay [3], 97.7%; in [6], 111%. In addition, the viability at 20 µM in assay [7] amounted to 86.8%; in assay [8], 53.5%; in [9], 8.9%.

For the compound `O=C1COc2ccc(-c3nn(-c4cc(Cl)cc(Cl)c4)cc3-c3ccccc3)cc2N1`, the viability at 1 µM in [2] turned out to be 93.1%; in assay [3], 90.3%; in assay [6] it was 105%. Also, the results for the viability at 20 µM in assay [7], in assay [8] and in assay [9] were 70.2%, 52.2% and 50.5%, respectively.

In the case of `COc1ccc(-n2cc(-c3ccccc3)c(-c3ccc4c(c3)NC(=O)CO4)n2)cc1`, the viability at 1 µM in [2] came to 95.6%; in [3], 92.2%; in assay [6], 106%. Besides, the viability at 20 µM in assay [7] was 42.6%; in [8], 35.6%; in [9], 59.9%.

As to `COc1ccc(-c2nc(-c3ccccc3)c(-c3ccc4c(c3)NC(=O)CO4)[nH]2)cc1`, the viability at 1 µM in assay [2] stood at 101%; in assay [3] it was 96%; in assay [6], 108%. Also, the viability at 20 µM in assay [7] is 38.1%; in assay [8] it was 19.1%; in assay [9] it was 1.2%.

As for `O=C1COc2ccc(-c3nn(-c4ccccc4)cc3-c3ccccc3)cc2N1`, the viability at 1 µM in assay [2] turned out to be 92.2%; in assay [3], 77%; in [6], 117%. Moreover, the values for the viability at 20 µM in assay [7], in [8] and in [9] were 59.7%, 47.7% and 97.9%, respectively.

Regarding `COc1cc2ncnc(Nc3ccc(F)c(Cl)c3)c2cc1OCCCN1CCOCC1` [GEFITINIB], the results for the viability at 10 µM in assay [1], in [4] and in [5] were 65.7%, 7% and 61.5%, respectively. Also, the viability at 1 µM was determined as 84.4% in assay [2], 87% in assay [3] and 92.4% in assay [6].

With `O=C1COc2ccc(-c3nn(-c4ccc(Br)cc4)cc3-c3ccccc3)cc2N1`, the viability at 1 µM in assay [2] came to 81.5%; in assay [3], 66.4%; in assay [6], 108%. Further, the viability at 20 µM in assay [7] was 58.8%; in assay [8], 54.2%; in assay [9], 91.5%.

As for `O=C1COc2ccc(-c3nn(-c4ccc(Cl)cc4)cc3-c3ccccc3)cc2N1`, the viability at 1 µM in assay [2] is 84.4%; in assay [3], 61.9%; in assay [6], 108%. In addition, the viability at 20 µM in [7] stood at 52.4%; in assay [8], 47.1%; in assay [9] it was 91.9%.

For the compound `O=C1COc2ccc(-c3[nH]c(-c4ccc(C(F)(F)F)cc4)nc3-c3ccccc3)cc2N1`, the viability at 1 µM in [2] came out at 103%; in assay [3] it was 95%; in assay [6] it was 111%. Moreover, the viability at 20 µM in assay [7] came to 21.7%; in [8], 12.1%; in assay [9], 0.6%.

As for `O=C1COc2ccc(-c3[nH]c(-c4ccc(F)cc4)nc3-c3ccccc3)cc2N1`, the viability at 1 µM came out at 97.1% in assay [2], 94.8% in assay [3] and 108% in assay [6]. Besides, the results for the viability at 20 µM in assay [7], in assay [8] and in assay [9] were 37.5%, 29.5% and 1.1%, respectively.

Regarding `O=C1COc2ccc(-c3[nH]c(-c4ccc(Cl)cc4Cl)nc3-c3ccccc3)cc2N1`, the figures for the viability at 1 µM in assay [2], in assay [3] and in assay [6] were 97.4%, 97.8% and 109%, respectively. For the same compound, the results for the viability at 20 µM in [7], in assay [8] and in assay [9] were 68.3%, 61.9% and 41.1%, respectively.

Consider `O=C1COc2ccc(-c3[nH]c(-c4ccccc4)nc3-c3ccccc3)cc2N1`, for which the viability at 1 µM is 95.6% in [2], 98.2% in [3] and 105% in assay [6]. Moreover, the figures for the viability at 20 µM in assay [7], in assay [8] and in assay [9] were 58.5%, 47.3% and 7.6%, respectively.

Regarding `CCN(CC)CCNC(=O)c1c(C)[nH]c(/C=C2\C(=O)Nc3ccc(F)cc32)c1C` [SUNITINIB], the viability at 10 µM in [1] turned out to be 52.7%; in assay [4], 0.5%; in assay [5] it was 37.4%. Further, the viability at 1 µM was 102% in assay [2], 92.9% in [3] and 1.4% in assay [6].

For the compound `CNC(=O)c1cc(Oc2ccc(NC(=O)Nc3ccc(Cl)c(C(F)(F)F)c3)cc2)ccn1` [SORAFENIB], the viability at 10 µM is 28% in assay [1], 0.7% in assay [4] and 28.6% in [5]. The viability at 1 µM in assay [2] came out at 103%; in [3], 93.4%; in assay [6], 1.6%.

Turning to `Cc1ccccc1-n1cc(-c2ccccc2)c(-c2ccc3c(c2)NC(=O)CO3)n1`, the viability at 1 µM turned out to be 94.8% in assay [2], 92.2% in [3] and 99.4% in [6]. The figures for the viability at 20 µM in [7], in assay [8] and in [9] were 85.3%, 62.9% and 54.2%, respectively.
